Sampled rows, rich in hits. Any-hit rate of the full collection: about 2.4%.
NadD inh: NadD (S. aureus) enzyme inhibition; purified NadD enzyme, colorimetric absorbance read-out; inhibition, % at 20 µM; actives 0.78% (n = 360,000); AID 602399; in the data active means inhibition above about 26%
SUMO1 PPI mod: alters human SUMO1 binding to SIM partners; P63165; SUMO1 binding to a labelled peptide, TR-FRET, 1 h; inhibition, % at 20 µM; actives 0.33% (n = 360,000); AID 602429; in the data active means inhibition above about 37%
Target sequence (P63165 whole entry, looked up): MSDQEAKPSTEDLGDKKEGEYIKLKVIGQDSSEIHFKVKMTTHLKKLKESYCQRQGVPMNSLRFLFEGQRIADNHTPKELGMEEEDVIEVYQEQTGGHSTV
STEP block: blocks human striatal-enriched tyrosine phosphatase | P54829 | recombinant STEP, OMFP fluorogenic substrate, fluorescence | inhibition, % at 20 µM | actives 0.25% (n = 360,000) | AID 588621;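 active means inhibition at 20 µM, scaled per plate between control wells, above about 37%, limit read from the data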
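Material: STEP (striatal-enriched tyrosine phosphatase) enzyme, cell-free; Compound dosing: 20 µM single dose in 1% DMSO; Technique: fluorescence read at 480 nm ex / 540 nm em; Times: reaction 20 min, ambient temperature; Medium: 50 mM Bis-Tris pH 6.0 with 2.5 mM DTT and 0.005% Tween 20; Also added: OMFP at 25 µM.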
Scp-1 inhibitor: blocks human Scp-1 phosphatase activity; Q9GZU7; Recombinant Scp1, phosphopeptide, malachite green phosphate absorbance; inhibition, % at 20 µM; actives 0.88% (n = 340,000);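 active means inhibition above about 50% at 20 µM, limit read from the data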
Target sequence (Q9GZU7 76-261 limits assumed): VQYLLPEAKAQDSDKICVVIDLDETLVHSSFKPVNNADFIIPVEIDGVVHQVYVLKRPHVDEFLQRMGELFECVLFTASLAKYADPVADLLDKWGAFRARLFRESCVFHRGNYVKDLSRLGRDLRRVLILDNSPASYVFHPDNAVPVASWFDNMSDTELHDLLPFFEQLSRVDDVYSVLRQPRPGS
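Times: enzyme reaction 45 min at room temperature, colour 5 min, stabilisation 30 min. Material: SCP-1 catalytic fragment, aa 76-261. Medium: Acidic Tris acetate buffer with magnesium and detergent. Signal: colorimetric free-phosphate detection, absorbance 630 nm. Read-out basis: % inhibition of SCP-1 phosphate liberation. Reagent: Phosphorylated 17-residue peptide substrate.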
LMPTP inh: blocks human LMPTP phosphatase; P24666; recombinant LMPTP-A, OMFP fluorogenic substrate, fluorescence intensity; inhibition, % at 20 µM; actives 0.22% (n = 360,000);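 active means compounds that cut the enzyme signal by at least half of the control window in the single-dose screen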
Target sequence (P24666 whole entry, looked up): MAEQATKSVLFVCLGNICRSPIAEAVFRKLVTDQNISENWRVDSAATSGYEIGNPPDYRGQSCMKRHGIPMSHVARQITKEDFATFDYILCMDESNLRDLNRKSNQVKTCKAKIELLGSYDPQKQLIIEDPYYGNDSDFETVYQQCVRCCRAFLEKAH
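Test system – LMPTP-A phosphatase enzyme · Quantity – 0.625 nM LMPTP-A final · Reagent – OMFP substrate, 400 µM final · Dosing – one test concentration per compound, 20 µM, with 3% DMSO overall · Timing – 50 min enzyme reaction at room temperature, protected from light · Detection – fluorescence intensity · Controls – substrate-only low control, DMSO enzyme-plus-substrate high control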
DNMT1 block: inhibitors of human DNMT1 | P26358 | DNMT1 molecular beacon, Hinp1I cleavage, fluorescence | inhibition (reported as % activation of signal), % at 10 µM | actives 0.83% (n = 360,000) | AID 588458; in the data active means inhibition above about 50%
NadD inh conf: confirmation of Staphylococcus aureus NadD inhibitors; shares compounds with NadD inh; purified S. aureus NadD, colorimetric enzyme assay; inhibition, % at 20 µM; actives 13% (n = 2,000); AID 624309; in the data active means inhibition mostly above about 42%, no sharp cut-off; inactive means mostly below about 42%
A number is an active result.

Results for CC(C)(C)OC(=O)NCc1ccc(NC(=O)c2nc[nH]c2C(=O)NCCCCCCNC(=O)c2[nH]cnc2C(=O)Nc2ccc(CNC(=O)OC(C)(C)C)cc2)cc1 ?
NadD inh: 39.5; SUMO1 PPI mod: inactive; STEP block: inactive; Scp-1 inhibitor: inactive; LMPTP inh: inactive; DNMT1 block: inactive; NadD inh conf: inactive

How did CC1CC1C(=O)Nc1nc(-c2cccs2)c(-c2cccs2)s1 (stereo unspecified) do in these assays?
NadD inh: inactive; SUMO1 PPI mod: inactive; STEP block: inactive; Scp-1 inhibitor: inactive; LMPTP inh: inactive; DNMT1 block: inactive

Results for Cc1cc2nc(-c3ccco3)c(Cc3ccccc3C(F)(F)F)n2c(C)c1Br ?
NadD inh: 42; SUMO1 PPI mod: inactive; LMPTP inh: inactive; NadD inh conf: inactive

What do the screens show for `COc1cc(/C=N/NC(=O)c2cc[n+]([O-])cc2)ccc1O`?
NadD inh: inactive; SUMO1 PPI mod: inactive; STEP block: inactive; Scp-1 inhibitor: inactive; LMPTP inh: inactive; DNMT1 block: inactive

How did C[C@@H]1CN([C@@H](C)CO)C(=O)c2cc(C#CC3CCCCC3)cnc2O[C@@H]1CN(C)S(=O)(=O)c1ccc(F)cc1 do in these assays?
NadD inh: 75; SUMO1 PPI mod: inactive; STEP block: inactive; LMPTP inh: inactive; DNMT1 block: inactive; NadD inh conf: inactive

What do the screens show for `COc1ccc(Nc2nc(-c3cc4cccc(OC)c4oc3=O)cs2)cc1`?
NadD inh: 44; SUMO1 PPI mod: inactive; STEP block: inactive; Scp-1 inhibitor: inactive; LMPTP inh: inactive; DNMT1 block: inactive; NadD inh conf: inactive

Results for Cn1c(SCC(=O)c2ccc(-c3ccccc3)cc2)nnc1-c1ccco1 ?
NadD inh: 32; SUMO1 PPI mod: inactive; STEP block: inactive; Scp-1 inhibitor: inactive; LMPTP inh: inactive; DNMT1 block: inactive; NadD inh conf: inactive

How did O=C(NCc1ccccc1)c1ccc2nc(-c3ccco3)c(-c3ccco3)nc2c1 do in these assays?
NadD inh: 45; SUMO1 PPI mod: 41; STEP block: inactive; Scp-1 inhibitor: 84; LMPTP inh: 75; DNMT1 block: 102; NadD inh conf: inactive

What do the screens show for `CN(C)S(=O)(=O)N(Cc1ccc(Br)cc1)c1ccccc1`?
NadD inh: inactive; SUMO1 PPI mod: inactive; STEP block: inactive; Scp-1 inhibitor: inactive; LMPTP inh: inactive; DNMT1 block: inactive

What do the screens show for `CCOC(=O)C1=C(C)NC(SC)=NC1c1ccc(OC)cc1` (stereo unspecified)?
NadD inh: inactive; SUMO1 PPI mod: inactive; STEP block: inactive; Scp-1 inhibitor: inactive; LMPTP inh: inactive; DNMT1 block: inactive

Results for CCNc1sc(C(=O)c2cccs2)c(N)c1-c1nc2ccccc2s1 ?
NadD inh: 30; SUMO1 PPI mod: inactive; STEP block: inactive; Scp-1 inhibitor: inactive; LMPTP inh: inactive; DNMT1 block: inactive; NadD inh conf: inactive

Results for CCC(O)CNC(=O)CCc1nnc(C2(c3ccc(Cl)cc3)CCC2)o1 (stereo unspecified) ?
NadD inh: inactive; SUMO1 PPI mod: inactive; STEP block: inactive; Scp-1 inhibitor: inactive; LMPTP inh: inactive; DNMT1 block: inactive

How did CCc1nnc(NS(=O)(=O)c2ccc(N=Cc3c(C)[nH]n(-c4ccc(Cl)cc4)c3=O)cc2)s1 do in these assays?
NadD inh: 30.5; SUMO1 PPI mod: inactive; STEP block: inactive; Scp-1 inhibitor: inactive; LMPTP inh: inactive; DNMT1 block: inactive; NadD inh conf: 47.2

Results for O=C(Nc1ccc(S(=O)(=O)Nc2ncccn2)cc1)c1nn(Cc2ccccc2)c(=O)c2ccccc12 ?
NadD inh: 34; SUMO1 PPI mod: inactive; STEP block: inactive; Scp-1 inhibitor: inactive; LMPTP inh: inactive; DNMT1 block: inactive; NadD inh conf: inactive

Results for O=C1CC(=C2c3ccccc3-c3ccccc32)C(=O)N1CCN1CCN(c2cccc(Cl)c2)CC1 ?
NadD inh: 69; SUMO1 PPI mod: inactive; STEP block: inactive; Scp-1 inhibitor: inactive; LMPTP inh: inactive; DNMT1 block: inactive; NadD inh conf: 60

How did CC(C)(C)c1cc[n+](/C(C(=S)Nc2ccccc2F)=C(/[O-])c2ccc3c(c2)OCCO3)cc1 do in these assays?
NadD inh: inactive; SUMO1 PPI mod: inactive; STEP block: inactive; Scp-1 inhibitor: inactive; LMPTP inh: inactive; DNMT1 block: inactive

Results for CC1CC(NC(=O)c2c(O)nc3sccn3c2=O)CC(C)(C)C1 (stereo unspecified) ?
NadD inh: 35; SUMO1 PPI mod: inactive; STEP block: inactive; Scp-1 inhibitor: inactive; LMPTP inh: inactive; DNMT1 block: inactive; NadD inh conf: inactive

How did Cc1cc(C(=O)O)ccc1-c1ccc(/C=C2\SC(=O)N(CC(=O)Nc3ccc4c(c3)OCO4)C2=O)o1 do in these assays?
NadD inh: 48; SUMO1 PPI mod: 73; STEP block: 64; LMPTP inh: 80; DNMT1 block: 101; NadD inh conf: inactive

What do the screens show for `C[C@H](CO)N1C[C@H](C)[C@@H](CN(C)S(=O)(=O)c2ccc(F)cc2)Oc2ccc(NC(=O)Nc3ccccc3)cc2C1=O`?
NadD inh: inactive; SUMO1 PPI mod: inactive; STEP block: inactive; Scp-1 inhibitor: inactive; LMPTP inh: inactive; DNMT1 block: inactive

Results for CC1=Nc2nc(N3CCCCC3)c(C#N)c3c4c(nc(c23)N1)N(c1ccc(C(C)C)cc1)C(=O)C4 ?
NadD inh: 63; SUMO1 PPI mod: inactive; STEP block: inactive; Scp-1 inhibitor: inactive; LMPTP inh: inactive; DNMT1 block: inactive; NadD inh conf: inactive

How did CC(C)(C)NC(=O)NC(=O)COC(=O)c1cccc(S(=O)(=O)N2CCCCC2)c1 do in these assays?
NadD inh: inactive; SUMO1 PPI mod: inactive; STEP block: inactive; Scp-1 inhibitor: inactive; LMPTP inh: inactive; DNMT1 block: inactive

What do the screens show for `O=c1[nH]c(C2CCN(S(=O)(=O)c3ccc(F)cc3)CC2)nc2c1nnn2Cc1ccc2c(c1)OCCO2`?
NadD inh: 30; SUMO1 PPI mod: inactive; STEP block: inactive; Scp-1 inhibitor: inactive; LMPTP inh: inactive; DNMT1 block: inactive; NadD inh conf: inactive

How did COc1ccc(CN(C)C(=O)Cn2ccc(NC(=O)OCc3ccccc3)nc2=O)cc1OC do in these assays?
NadD inh: inactive; SUMO1 PPI mod: inactive; STEP block: inactive; Scp-1 inhibitor: inactive; LMPTP inh: inactive; DNMT1 block: inactive

Results for COc1cccc(-c2nnc(NC(=O)c3ccc4ncsc4c3)o2)c1 ?
NadD inh: 31; SUMO1 PPI mod: inactive; STEP block: inactive; Scp-1 inhibitor: inactive; LMPTP inh: inactive; DNMT1 block: inactive; NadD inh conf: inactive

How did CCc1nc2ccccc2c(C(=O)OCC(=O)NCCCN2CCCC2=O)c1C do in these assays?
NadD inh: inactive; SUMO1 PPI mod: inactive; STEP block: inactive; Scp-1 inhibitor: inactive; LMPTP inh: inactive; DNMT1 block: inactive

How did Cc1ccc(CNC(=O)C2(S(=O)(=O)c3ccccc3)CC=CC2)cc1 do in these assays?
NadD inh: inactive; SUMO1 PPI mod: inactive; STEP block: inactive; Scp-1 inhibitor: inactive; LMPTP inh: inactive; DNMT1 block: inactive
